Sampled rows, rich in hits. Any-hit rate of the full collection: about 1.9%.
UBC9 SUMO inh: blocks human SUMOylation mediated by UBC9; AID 2006; inhibition, % at 35 µM; P63279; HTRF SUMOylation assay, SAE1/SAE2 + UBC9, in vitro; 290,000 compounds, 0.36% hits; in the data active means inhibition above about 50%, passing the limit was not always enough
DNMT1 block: DNMT1 (human) enzyme inhibition. P26358. DNMT1 molecular beacon, Hinp1I cleavage, fluorescence. inhibition (reported as % activation of signal), % at 10 µM. 360,000 compounds, 0.83% hits; in the data active means inhibition above about 50%
Scp1 inh: inhibitors of human Scp-1 phosphatase; inhibition, % at 20 µM; Recombinant Scp1, phosphopeptide, malachite green phosphate absorbance; Q9GZU7; 340,000 compounds, 0.88% hits;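 active means inhibition above about 50% at 20 µM, limit read from the data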
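Material – SCP-1 phosphatase catalytic domain, residues 76-261 · Buffer or medium – Acidic Tris acetate buffer with magnesium and detergent · Also added – Phospho 17-mer peptide substrate · Compound – single 20 µM dose, 1% DMSO · Times – 45 min room-temperature reaction, 5 min colour, 30 min stabiliser · Technique – Phosphate-binding colour reagent, absorbance read at 630 nm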
SUMO1-SIM PPI: modulators of human SUMO1-mediated protein-protein interactions; P63165; SUMO1 binding to a labelled peptide, TR-FRET, 1 h; inhibition, % at 20 µM; 360,000 compounds, 0.33% hits; AID 602429; in the data active means inhibition above about 37%
Target sequence (P63165 whole entry, looked up): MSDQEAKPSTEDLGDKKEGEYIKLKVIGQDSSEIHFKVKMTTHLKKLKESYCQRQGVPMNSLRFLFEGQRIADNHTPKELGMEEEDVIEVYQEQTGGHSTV
STEP inh: blocks human striatal-enriched tyrosine phosphatase; inhibition, % at 20 µM; recombinant STEP, OMFP fluorogenic substrate, fluorescence; AID 588621; 360,000 compounds, 0.25% hits; P54829;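 active means inhibition at 20 µM, scaled per plate between control wells, above about 37%, limit read from the data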
Target sequence (P54829 whole entry, looked up): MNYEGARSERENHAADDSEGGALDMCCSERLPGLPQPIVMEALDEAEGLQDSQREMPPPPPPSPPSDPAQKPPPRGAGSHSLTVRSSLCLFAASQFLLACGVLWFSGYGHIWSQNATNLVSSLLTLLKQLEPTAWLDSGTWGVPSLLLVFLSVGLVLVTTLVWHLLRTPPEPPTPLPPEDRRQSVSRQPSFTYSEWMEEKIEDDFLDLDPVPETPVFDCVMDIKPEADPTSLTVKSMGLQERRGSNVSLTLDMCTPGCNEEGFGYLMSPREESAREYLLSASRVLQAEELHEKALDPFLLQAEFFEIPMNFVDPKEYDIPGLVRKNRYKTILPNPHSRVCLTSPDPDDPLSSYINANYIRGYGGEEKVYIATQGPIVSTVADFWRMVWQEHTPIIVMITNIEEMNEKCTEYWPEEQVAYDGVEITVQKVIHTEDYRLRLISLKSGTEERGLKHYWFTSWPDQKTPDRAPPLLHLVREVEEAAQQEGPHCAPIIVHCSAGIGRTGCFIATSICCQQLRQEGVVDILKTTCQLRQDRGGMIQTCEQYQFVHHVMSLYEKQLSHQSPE
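Assay system: isolated STEP enzyme. Buffer or medium: pH 6.0 Bis-Tris with DTT and Tween 20. Also added: fluorogenic phosphatase substrate OMFP at 25 µM final. Dosing: 20 µM, 1% DMSO. Timing: 20 min reaction, room temperature, in the dark. Measured by: fluorescence intensity, excitation 480 nm, emission 540 nm. Evaluation: normalized % inhibition.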
LMPTP block: blocks human LMPTP phosphatase | recombinant LMPTP-A, OMFP fluorogenic substrate, fluorescence intensity | 360,000 compounds, 0.22% hits | inhibition, % at 20 µM | P24666;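 active means compounds that cut the enzyme signal by at least half of the control window in the single-dose screen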
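Test system – LMPTP-A enzyme · Amount – LMPTP-A at 0.625 nM final in the reaction · Buffer or medium – Bis-Tris pH 6.0, DTT, detergent · Reagent – OMFP 400 µM · Doses – single 20 µM dose · Schedule – reaction 50 min, room temperature, dark · Detection – fluorescence intensity of OMFP turnover product · Evaluation – percent inhibition versus substrate-only and uninhibited controls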
DNMT1 confirm: DNMT1 inhibition confirmation, single concentration; shares compounds with DNMT1 block; DNMT1 molecular beacon HinP1I cleavage, fluorescence; inhibition, % at 10 µM; 2,300 compounds, 8% hits;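 active means average inhibition of at least 30% in the single-concentration confirmation test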
DNMT1 interf: shows spectral interference in the DNMT1 beacon assay; activation (fluorescence interference), % at 10 µM; 2,300 compounds, 1% hits; shares compounds with DNMT1 block; DNMT1 molecular beacon spectral interference counterscreen, fluorescence 485/520;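 active means activation of at least 30% at 10 µM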;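 further: DNMT1 catalytic domain with a HinP1I cleavage step and a FAM/dabcyl DNA beacon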
Each line names hits and unclear results; the compound was inactive in the other large screens (follow-up assays come after a bar, where shown).

COc1cc2c(=O)[nH]c3cc([N+](=O)[O-])ccc3c2cc1[N+](=O)[O-]	DNMT1 block 76, SUMO1-SIM PPI 99 (no result: UBC9 SUMO inh, Scp1 inh) | DNMT1 confirm inactive | DNMT1 interf inactive
COCCNC(=O)c1ccc(-c2cn[nH]c2)c2ccoc12	DNMT1 block 68 (no result: UBC9 SUMO inh, Scp1 inh) | DNMT1 confirm inactive | DNMT1 interf inactive
Cc1cc(NC(=O)NC(C(F)(F)F)C(F)(F)F)no1	none
COc1cc2c(cc1NC(=O)Nc1ccc(F)cc1)oc1ccccc12	DNMT1 block 83.0 | DNMT1 confirm inactive | DNMT1 interf inactive
O=C1CC(=O)N(CCc2ccc(F)cc2)C(=O)N1	none
O=C(NCc1ccco1)c1nc2nc(-c3cccs3)cc(C(F)(F)F)n2n1	DNMT1 block 55.7 | DNMT1 confirm inactive | DNMT1 interf inactive
CC[C@]1(C(=O)OC)[C@H]2C(=O)N(Cc3ccccc3)C(=O)[C@H]2[C@H]2CN=C(SCC(=O)c3ccccc3)N21	none (no result: UBC9 SUMO inh)
O=C(Nc1cccc(Oc2ccc(C(=O)O)c(C(=O)O)c2)c1)c1ccc(-c2ccccc2)cc1	DNMT1 block 53 | DNMT1 confirm inactive | DNMT1 interf inactive
C/C=C/c1cnc2c(c1)C(=O)N([C@H](C)CO)C[C@@H](C)[C@@H](CN(C)C(=O)NC1CCCC1)O2	none (no result: UBC9 SUMO inh, Scp1 inh)
CCNc1nc(NCC)nc(C(=O)NN)n1	DNMT1 block 91 | DNMT1 confirm inactive | DNMT1 interf inactive
Cc1ccccc1CC(=O)NCCN1CCCCC1	DNMT1 block 79.6 | DNMT1 confirm inactive | DNMT1 interf inactive
O=C(NNC(=O)c1cccc2ccccc12)c1ccc(Cl)c(Cl)c1	none (no result: UBC9 SUMO inh)
O=C(CSc1nc2ccccc2c(=O)n1-c1ccccc1)N1CCc2ccccc21	DNMT1 block 53.4 | DNMT1 confirm inactive | DNMT1 interf inactive
CN(C)C(=O)Oc1ccc[n+](C)c1	DNMT1 block 60.3 | DNMT1 confirm inactive | DNMT1 interf inactive
Nc1nc(-c2cc(O)ccc2[N+](=O)[O-])cc(-c2ccccc2)c1[N+](=O)[O-]	UBC9 SUMO inh 97.9, DNMT1 block 60.4, SUMO1-SIM PPI 49.6 | DNMT1 confirm inactive | DNMT1 interf inactive
CCC1(c2ccccc2)NC(=O)N(CC(=O)Nc2ccc(S(=O)(=O)NC3=NCCCCC3)cc2)C1=O (stereo not drawn)	none (no result: UBC9 SUMO inh)
COc1cc2c(cc1NC(=O)Nc1ccc(C)cc1)oc1ccccc12	none
Cc1nc(C(=O)Nc2ccccc2Cl)cc2c1[nH]c1ccccc12	DNMT1 block 50.1 | DNMT1 confirm inactive | DNMT1 interf inactive
CC(C)C(=O)NC(c1ccco1)c1ccc2cccnc2c1O (stereo not drawn)	none
COc1ccccc1/C=C/C(=O)OCC(=O)c1c(N)n(C)c(=O)n(C)c1=O	none
Cn1cc(CN2C[C@H]3CC[C@H]2C3)c(-c2ccccc2F)n1	DNMT1 block 58 | DNMT1 confirm inactive | DNMT1 interf inactive
CCOc1cc2c(C#N)c(N(CC)CC)nc(N)c2c(N)n1	DNMT1 block 85.4, SUMO1-SIM PPI 48.9 (no result: UBC9 SUMO inh) | DNMT1 confirm inactive | DNMT1 interf inactive
c1ccc(Cn2nnc3c(NCc4ccc5c(c4)OCO5)nc(C4CC4)nc32)cc1	none
Nc1c(C(=O)NCC2CCCO2)c2nc3ccccc3nc2n1/N=C/c1ccncc1 (stereo not drawn)	none (no result: UBC9 SUMO inh)
CC(C)c1nc2sc3c(SCC(=O)NCc4ccco4)ncnc3c2c2c1CCC2	DNMT1 block 83 | DNMT1 confirm inactive | DNMT1 interf inactive
COCCCn1c(=NC(=O)c2ccccc2)c(C#N)cc2c(=O)n3cccc(C)c3nc21	none
O=C(O)C1C2C=CC(C2)C1C(=O)NCc1cccnc1 (stereo not drawn)	none
O=C(O)c1cc(-c2ccc(O)cc2)on1	none
CCCN(CC(=O)Nc1ccccc1OC)C(=O)c1ccc(S(=O)(=O)Nc2ccccc2)cc1	DNMT1 block 62 (no result: UBC9 SUMO inh) | DNMT1 confirm inactive | DNMT1 interf inactive
Cc1ccc(S(=O)(=O)N2CCOCC2)cc1NC(=O)Cn1nc(C)c([N+](=O)[O-])c1C	none (no result: UBC9 SUMO inh)
COc1ccc(S(=O)(=O)NCc2cccnc2)cc1OC	DNMT1 block 56.2 | DNMT1 confirm inactive | DNMT1 interf inactive
O=C(CSc1ccc(S(=O)(=O)N2CCOCC2)cn1)Nc1ccc(F)c(F)c1	none (no result: UBC9 SUMO inh)
Cc1ccc(-c2nn(CC(=O)NCc3cc(-c4nn(C)c(=O)c5ccccc45)ccc3C)c(=O)c3ccccc23)cc1	DNMT1 block 57.3 | DNMT1 confirm inactive | DNMT1 interf inactive
CC(C)C[C@@H](CNCC(=O)[C@H](CC(C)C)NC(=O)c1[nH]cnc1C(=O)N[C@H](CN)CC(C)C)NC(=O)c1nc[nH]c1C(=O)N[C@@H](Cc1ccccc1)C(=O)O	none (no result: UBC9 SUMO inh)
CC1(C)CC(N2CCCC2)=CC(=[N+]2CCCCC2)C1	none
C#Cc1cccc(Nc2nc(NCc3ccccc3)nc3ccsc23)c1	none (no result: UBC9 SUMO inh, Scp1 inh)
CCc1nn(CC(=O)NCCCc2ccccc2)c(=O)c2cc3cc(F)ccc3n12	DNMT1 block 51 | DNMT1 confirm inactive | DNMT1 interf inactive
C/C(=N/NC(=O)c1cc(-c2cccc([N+](=O)[O-])c2)n[nH]1)c1cccc(O)c1	DNMT1 block 89 | DNMT1 confirm inactive | DNMT1 interf inactive
NC(Cc1ccc(C(F)(F)F)cc1)c1csc(Nc2nncc3ccccc23)n1 (stereo not drawn)	none (no result: UBC9 SUMO inh, Scp1 inh)
CC(=O)c1ccc(N=Cc2c(O)n(-c3cc(Cl)ccc3N3CCOCC3)c(=O)c3ccccc23)cc1	DNMT1 block 86 | DNMT1 confirm inactive | DNMT1 interf inactive
COc1cc(/C=N/NC(=O)c2nnn(-c3nonc3N)c2C)ccc1OCc1ccc(Cl)cc1	DNMT1 block 58 (no result: UBC9 SUMO inh, Scp1 inh) | DNMT1 confirm inactive | DNMT1 interf inactive
CCCn1c(N)c(N(CCOC)C(=O)c2cc(Cl)nc3ccccc23)c(=O)[nH]c1=O	none (no result: UBC9 SUMO inh)
CCOc1ccc(OCc2ccc(C(=O)NC(C)(C)C)o2)cc1	none | DNMT1 confirm inactive | DNMT1 interf inactive
[O-][n+]1c2ccccc2[n+]([O-])c2cc(O)ccc21	DNMT1 block 56, Scp1 inh 57 | DNMT1 confirm inactive | DNMT1 interf inactive
CC1(NC(=O)CCc2nc3sc4c(c3c(=O)[nH]2)CCCC4)CCS(=O)(=O)C1 (stereo not drawn)	DNMT1 block 54 (no result: UBC9 SUMO inh, Scp1 inh) | DNMT1 confirm inactive | DNMT1 interf inactive
COc1ccc(NC(=O)c2cc3c([nH]c4ccccc43)c(C)n2)cc1	none
CN1CCN(c2ccc(Nc3ccnc4cc(Cl)ccc34)cc2)CC1	none

Bioassay records as filed in PubChem.
